Test results: ChEMBL document CHEMBL1275392, “Assessment of chemoselective neoglycosylation methods using chlorambucil as a model” (2010)

How the values were obtained:
NCI-H460 = assay: Growth inhibition of human NCI-H460 cells after 7 days by celltiter-glo assay; type: functional; settings: NCI-H460, 168 h
HT-29 = assay: Growth inhibition of human HT-29 cells after 7 days by celltiter-glo assay; type: functional; settings: HT-29, 168 h
HCT-15 = assay: Growth inhibition of human HCT15 cells after 7 days by celltiter-glo assay; type: functional; settings: HCT-15, 168 h
SF-268 = assay: Growth inhibition of human SF268 cells after 7 days by celltiter-glo assay; type: functional; settings: SF-268, 168 h
A549 = assay: Growth inhibition of human A549 cells expressing p53 after 7 days by celltiter-glo assay; type: functional; settings: A549, 168 h
[1] = Growth inhibition of human p53 deficient Hep3B cells after 7 days by celltiter-glo assay; type: functional, Hep 3B2; settings: 168 h
In short: (§1)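 Cells seeded at 500 per well in 384-well plates. Compounds came from 30 mM DMSO stocks, serially diluted and tested in quadruplicate. Incubation was 7 d at 37 °C under 5% CO2. Calcein AM (10 μM) and EthD-1 were added, followed by a fluorescence read. CellTiter-Glo lysis was then done for 10 min at room temperature, with a luminescence read. GI50 came from curve fitting.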

[2] = Growth inhibition of human p53 deficient H1299 cells after 7 days by celltiter-glo assay; type: functional; settings: NCI-H1299, 168 h; in short: as §1
SK-OV-3 = assay: Growth inhibition of human SKOV3 cells after 7 days by celltiter-glo assay; type: functional; settings: SK-OV-3, 168 h
DU-145 = assay: Growth inhibition of human DU145 cells after 7 days by celltiter-glo assay; type: functional; settings: DU-145, 168 h
MCF7 = assay: Growth inhibition of human MCF7 cells after 7 days by celltiter-glo assay; type: functional; settings: MCF7, 168 h

Structure (SMILES) | GI50 (NCI-H460) | GI50 (HT-29) | GI50 (HCT-15) | GI50 (SF-268) | GI50 (A549) | GI50 [1] | GI50 [2] | GI50 (SK-OV-3) | GI50 (DU-145) | GI50 (MCF7)
CON(CCCc1ccc(N(CCCl)CCCl)cc1)[C@@H]1OC[C@@H](O)[C@H]1O | 7.8 µM | 1600 nM | 770 nM | 2400 nM | 3100 nM | 4.1 µM | 1100 nM | 2600 nM | 5 µM | 8 µM
CON(CCCc1ccc(N(CCCl)CCCl)cc1)[C@H]1O[C@H](COCc2ccccc2)[C@@H](OCc2ccccc2)[C@@H]1OCc1ccccc1 | > 100 µM | 47000 nM | 64000 nM | 80000 nM | > 100000 nM | > 100 µM | > 100000 nM | > 100000 nM | > 100 µM | 82 µM
CON(CCCc1ccc(N(CCCl)CCCl)cc1)C1OC[C@H](O)[C@@H](O)[C@H]1O (stereo not given in full) | 5.8 µM | 2400 nM | 950 nM | 1200 nM | 2200 nM | 3 µM | 880 nM | 1800 nM | 3.9 µM | 0.94 µM
CON(CCCc1ccc(N(CCCl)CCCl)cc1)[C@@H]1O[C@H](CO)[C@@H](O)[C@H](O[C@H](C)C(=O)O)[C@H]1NC(C)=O | 13.1 µM | 6300 nM | 3100 nM | 4100 nM | 8600 nM | 8 µM | 2400 nM | 7000 nM | 8.9 µM | 4.5 µM
CON(CCCc1ccc(N(CCCl)CCCl)cc1)C1OC[C@H](O)[C@H](O)[C@H]1O (stereo not given in full) | 6.1 µM | 1900 nM | 1000 nM | 1900 nM | 2300 nM | 1.9 µM | 840 nM | 2200 nM | 3.6 µM | 5.4 µM
CON(CCCc1ccc(N(CCCl)CCCl)cc1)[C@H]1O[C@H](CO)[C@H](O)[C@H](O)[C@@H]1O | 5 µM | 1800 nM | 2200 nM | 1700 nM | 2600 nM | 2.4 µM | 3000 nM | 2000 nM | 3.3 µM | 1.5 µM
O=C1O[C@@H]2[C@@H](O)[C@H](N(O)CCCc3ccc(N(CCCl)CCCl)cc3)O[C@@H]2[C@@H]1O | 13.1 µM | 9900 nM | 8500 nM | 3100 nM | 10400 nM | 7.2 µM | 3800 nM | 10100 nM | 14.8 µM | 4.1 µM
C[C@H]1O[C@@H](NNC(=O)CCCc2ccc(N(CCCl)CCCl)cc2)[C@H](O)[C@@H](O)[C@H]1O | 51 µM | 16700 nM | > 100000 nM | 5800 nM | 28000 nM | 11 µM | 8700 nM | 22000 nM | 24 µM | 6.3 µM
CON(CCCc1ccc(N(CCCl)CCCl)cc1)C1C[C@H](O)[C@H](O)CO1 (stereo not given in full) | 5.8 µM | 2600 nM | 2300 nM | 2100 nM | 2600 nM | 2.6 µM | 3700 nM | 2000 nM | 4 µM | 0.96 µM
CON(CCCc1ccc(N(CCCl)CCCl)cc1)C1O[C@H](CO)[C@@H](O)[C@H](O)[C@@H]1NC(C)=O (stereo not given in full) | 33.3 µM | 8700 nM | 22000 nM | 3400 nM | 21000 nM | 9.8 µM | 2700 nM | 10100 nM | 16 µM | 9 µM
CON(CCCc1ccc(N(CCCl)CCCl)cc1)C1OC[C@@H](O)[C@@H](O)[C@@H]1O (stereo not given in full) | 5 µM | 1500 nM | 900 nM | 1800 nM | 2000 nM | 1.6 µM | 730 nM | 2000 nM | 3.3 µM | 4.6 µM
CON(CCCc1ccc(N(CCCl)CCCl)cc1)[C@H]1OC[C@H](O)[C@@H](O)[C@@H]1O | 2.9 µM | 1500 nM | 830 nM | 1500 nM | 2200 nM | 1.6 µM | 930 nM | 2400 nM | 2.2 µM | 1.2 µM
CON(CCCc1ccc(N(CCCl)CCCl)cc1)C1O[C@@H](CO)[C@@H](O)[C@@H](O)[C@@H]1O (stereo not given in full) | 10.4 µM | 3700 nM | 2300 nM | 2000 nM | 4800 nM | 3.8 µM | 1400 nM | 4100 nM | 5.5 µM | 1.3 µM
C[C@H]1OC(N(O)CCCc2ccc(N(CCCl)CCCl)cc2)[C@H](O)[C@@H](O)[C@H]1O (stereo not given in full) | 4.9 µM | 4600 nM | 3800 nM | 1400 nM | 6400 nM | 3.6 µM | 2600 nM | 4700 nM | 5.7 µM | 2.7 µM
CON(CCCc1ccc(N(CCCl)CCCl)cc1)C1OC[C@@H](O)[C@H](O)[C@@H]1O (stereo not given in full) | 5.2 µM | 2000 nM | 790 nM | 1600 nM | 2300 nM | 2.5 µM | 760 nM | 1800 nM | 3.6 µM | 1 µM
CON(CCCc1ccc(N(CCCl)CCCl)cc1)C1O[C@H](CO)[C@@H](O)[C@@H](O)[C@@H]1O (stereo not given in full) | 6.6 µM | 1600 nM | 1400 nM | 1900 nM | 2400 nM | 1.7 µM | 910 nM | 1900 nM | 4.1 µM | 6.5 µM
CON(CCCc1ccc(N(CCCl)CCCl)cc1)[C@@H]1O[C@H](CO)[C@@H](O)[C@H](O)[C@H]1F | 6.4 µM | 2400 nM | 1080 nM | 2200 nM | 2600 nM | 3.2 µM | 1200 nM | 2000 nM | 4.2 µM | 7.3 µM
CON(CCCc1ccc(N(CCCl)CCCl)cc1)[C@@H]1O[C@H](CCl)[C@@H](O)[C@H](O)[C@H]1O | 5.8 µM | 2100 nM | 1200 nM | 2100 nM | 3000 nM | 3.2 µM | 1300 nM | 2100 nM | 3.7 µM | 4.9 µM
O[C@@H]1[C@H](O)COC(N(O)CCCc2ccc(N(CCCl)CCCl)cc2)[C@@H]1O (stereo not given in full) | 1.04 µM | 900 nM | 870 nM | 1500 nM | 840 nM | > 5 µM | 1600 nM | 890 nM | > 5 µM | 3.2 µM
